ChEMBL document CHEMBL1144887, “Indanylidenes. 1. Design and synthesis of (E)-2-(4,6-difluoro-1-indanylidene)acetamide, a potent, centrally acting muscle relaxant with antiinflammatory and analgesic activity” (J Med Chem, 2003)

Assays:
Assay type in all cases: functional
[1] = tested on: Mus musculus; assay: (§1) Percent effect profile muscle relaxation at 100 mg/kg by intraperitoneal administration in mouse using Straub-tail (ST) assay; details: ip
Summary of the method: (§2)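 Mouse morphine-induced Straub tail assay, scoring inhibition of sacro-coccygeus dorsalis contraction. Single ip dose of 100 mg/kg; percent effect reported. Compounds above 50% inhibition were then tested orally.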

[2] = tested on: Rattus norvegicus; assay: Antiinflammatory activity in edema by Carrageenan pleurisy assay by oral administration at 20 mg/kg.
Summary of the method: (§3)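 Rat carrageenan pleurisy, 3 h. Single oral dose of 20 mg/kg, with separate read-outs for pleural cell counts and edema as percent inhibition. Each compound tested two or three times; average variation approximately 10%.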

[3] = tested on: Rattus norvegicus; assay: Antiinflammatory activity in cells by Carrageenan pleurisy assay by oral administration at 20 mg/kg.; summary of the method: as §3
[4] = tested on: Rattus norvegicus; assay: Percent inhibition for analgesic activity by trypsin-induced hyperalgesia assay at 20 mg/kg by oral administration in rats.
Summary of the method: (§4)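 Rat trypsin-induced hyperalgesia (mild analgesia). Percent inhibition at a single oral dose of 20 mg/kg. Each compound tested two or three times; average variation approximately 5%.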

[5] = tested on: Mus musculus; assay: Sedation caused by oral administration was estimated using rotarod (RR) assay.
Summary of the method: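 Mouse rotorod test for sedation, oral dosing, generally at a minimum of three doses with N = 6 animals per dose group.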

[6] = tested on: Mus musculus; assay: Effective dose required for muscle relaxation by oral administration in mouse using Straub-tail (ST) assay.
Summary of the method: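 Mouse morphine-induced Straub tail assay, scoring inhibition of sacro-coccygeus dorsalis contraction. Dosed ip or po, generally at a minimum of three doses with N = 6 animals per dose group.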

[7] = species on record: Mus musculus; assay: Ratio of rotarod to Straub-tail activity, which indicates the dose exhibiting muscle relaxant activity versus that producing sedation.
Summary of the method: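 Ratio of rotorod ED50 (po) to Straub tail ED50 (po), both measured in mice with oral dosing. Indicates separation between the muscle-relaxant dose and the sedating dose.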

[8] = tested on: Rattus norvegicus; assay: Percent inhibition for analgesic activity by trypsin-induced hyperalgesia assay at 20 mg/kg by oral administration in rats; summary of the method: as §4
[9] = tested on: Mus musculus; assay: as §1; details: ip; summary of the method: as §2; remark: listed apart in the source

Compound | inhibition in vivo at 100 mg/kg [1] | inhibition in vivo at 20 mg/kg [2] | inhibition in vivo at 20 mg/kg [3] | inhibition in vivo at 20 mg/kg [4] | ED50 [5] | ED50 [6] | Ratio [7] | inhibition in vivo at 20 mg/kg [8] | inhibition in vivo at 100 mg/kg [9] | ED50 [9]
O=C(/C=C1\CCc2ccc(F)cc21)NCCO | 50% | 78% | 42% | 33% | – | – | – | – | – | –
CNC(=O)/C=C1\CCc2ccc(Br)cc21 | 0% | 53% | 44% | 4% | – | – | – | – | – | –
CN(C)C(=O)/C=C1\CCc2c(F)cc(F)cc21 | 100% | – | – | – | 100 mg/kg | 50 mg/kg | 2 | 75% | – | –
O=C(/C=C1\CCc2ccc(F)cc21)N1CCOCC1 | 100% | 31% | 7% | – | – | 90 mg/kg | – | – | – | –
CNC(=O)/C=C1\CCc2cc(F)cc(F)c21 | 33% | – | – | – | – | – | – | 33% | – | –
Cc1cccc2c1CC/C2=C\C(=O)NC1CC1 | – | 7% | 15% | – | 64 mg/kg | 40 mg/kg | 1.6 | – | 100% | –
O=C(/C=C1\CCc2ccc(F)cc21)NC1CC1 | 100% | 7% | 5% | – | 62 mg/kg | 66 mg/kg | 0.9 | – | – | –
CON(C)C(=O)/C=C1\CCc2ccc(F)cc21 | 17% | 14% | 6% | – | – | – | – | – | – | –
CCNC(=O)/C=C1\CCc2ccc(F)cc21 | 100% | 63% | 45% | 40% | 136 mg/kg | 70 mg/kg | 1.9 | – | – | –
O=C(/C=C1\CCc2ccc(F)cc21)N1CCCC1 | 33% | 18% | 10% | 10% | – | – | – | – | – | –
O=C(/C=C1\CCc2c(F)ccc(F)c21)NC1CC1 | 100% | – | – | 2% | 2 mg/kg | 59 mg/kg | 0.03 | – | – | –
CCNC(=O)/C=C1\CCc2c(F)cc(F)cc21 | 67% | – | – | 63% | – | – | – | – | – | –
NC(=O)/C=C1\CCc2cc(F)ccc21 | – | 42% | 54% | – | > 100 mg/kg | 56 mg/kg | >~2 | – | 100% | –
N#Cc1ccc2c(c1)/C(=C/C(N)=O)CC2 | – | – | – | 21% | – | – | – | – | – | 33 mg/kg
COc1ccc2c(c1)/C(=C/C(N)=O)CC2 | – | 3% | 1% | – | – | – | – | – | 0% | –
CCCNC(=O)/C=C1\CCc2ccc(F)cc21 | 100% | 36% | 0% | 11% | – | > 100 mg/kg | – | – | – | –
NC(=O)/C=C1\CCc2c(Cl)cccc21 | 67% | 58% | 35% | 29% | – | – | – | – | – | –
O=C(/C=C1\CCc2c(F)cc(F)cc21)NCCO | – | – | – | – | – | 100 mg/kg | – | 27% | 83% | –
O=C(/C=C1\CCc2ccc(F)cc21)N1CCC1 | 33% | 0% | 14% | 7% | – | – | – | – | – | –
O=C(/C=C1/CCc2ccc(Cl)cc21)NC1CC1 | – | – | – | – | – | – | – | – | 0% | –
O=C(/C=C1\CCc2ccc(Cl)cc21)NC1CC1 | 50% | – | – | – | – | – | – | – | – | –

Compound | inhibition in vivo at 100 mg/kg [1] | inhibition in vivo at 20 mg/kg [2] | inhibition in vivo at 20 mg/kg [3] | inhibition in vivo at 20 mg/kg [4] | ED50 [5] | ED50 [6] | Ratio [7] | inhibition in vivo at 20 mg/kg [8] | inhibition in vivo at 100 mg/kg [9] | ED50 [9]
CNC(=O)/C=C1\CCc2cc(Cl)ccc21 | 50% | 44% | 40% | 25% | – | – | – | – | – | –
O=C(/C=C1\CCc2c(F)cc(F)cc21)NC1CC1 | 100% | 28% | 38% | – | 62 mg/kg | 62 mg/kg | 1 | – | – | –
O=C(/C=C1\CCc2cc(F)c(F)cc21)NC1CC1 | 50% | 48% | 30% | – | – | – | – | – | – | –
O=C(/C=C1\CCc2ccc(Br)cc21)NC1CC1 | 33% | 4% | 29% | – | – | – | – | – | – | –
Cc1cccc2c1/C(=C/C(N)=O)CC2 | 100% | – | – | – | 56 mg/kg | 82 mg/kg | 0.7 | 12% | – | –
CCN(C)C(=O)/C=C1\CCc2ccc(F)cc21 | 100% | 44% | 20% | 77% | – | 100 mg/kg | – | – | – | –
CNC(=O)/C=C1\CCc2ccc(Cl)cc21 | 16% | 25% | 0% | 17% | – | – | – | – | – | –
O=C(/C=C1\CCc2cc(F)cc(F)c21)NC1CC1 | 100% | – | – | 13% | 81 mg/kg | 69 mg/kg | 1.4 | – | – | –
NC(=O)/C=C1/CCc2ccc(F)cc21 | 100% | – | – | – | 92 mg/kg | 64 mg/kg | 1.4 | 24% | – | –
CCN(C)C(=O)/C=C1\CCc2c(F)cc(F)cc21 | 100% | – | – | – | 73 mg/kg | 56 mg/kg | 1.3 | – | – | –
NC(=O)/C=C1\CCc2c1ccc(F)c2F | 100% | 82% | 77% | 41% | 50 mg/kg | 45 mg/kg | 1.1 | – | – | –
O=C(/C=C1\CCc2c(Cl)cccc21)NC1CC1 | 100% | 45% | 28% | – | 66 mg/kg | 58 mg/kg | 1.1 | – | – | –
O=C(/C=C1\CCc2c1ccc(F)c2F)NC1CC1 | – | 27% | 27% | 11% | – | 62 mg/kg | – | – | 100% | –
NC(=O)CC1CCc2c(F)cc(F)cc21 (centres undefined) | – | – | – | – | – | – | – | 11% | 50% | –
Cc1cccc2c1/C(=C/C(=O)NC1CC1)CC2 | 17% | – | – | – | – | – | – | 24% | – | –
COc1ccc2c(c1)CC/C2=C\C(N)=O | 17% | 25% | 18% | 13% | – | – | – | – | – | –
O=C(/C=C1\CCc2cc(F)ccc21)NC1CC1 | – | – | – | – | 193 mg/kg | 81 mg/kg | 2.4 | – | 100% | –
CC(C)NC(=O)/C=C1\CCc2c(F)cc(F)cc21 | 100% | – | – | – | 76 mg/kg | 50 mg/kg | 1.9 | – | – | –
O=C(/C=C1\CCc2ccc(F)cc21)NCC1CC1 | 50% | 21% | 0% | – | – | – | – | – | – | –
NC(=O)/C=C1\CCc2ccc(Br)cc21 | 100% | 21% | 38% | – | – | 96 mg/kg | – | – | – | –
O=C(/C=C1\CCc2cc(Cl)ccc21)NC1CC1 | 17% | 29% | 34% | – | – | – | – | – | – | –
